Reference: the RNAGym collection of RNA variant scans (doi:10.1002/anie.201605470)

B1: Osa-1-4 twister ribozyme (parent)
chain: CCGCCUAACACUGCCAAUGCCGGUCCCAAGCCCGGAUAAAAGUGGAGGGGGCGG

Variants of: B1
Assay: self-cleavage, relative activity (ratio to wild type); higher = more cleavage; co-transcriptional
Outline: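 A DNA template for a 54-nucleotide Oryza sativa twister ribozyme was synthesised with 97 % wild-type base and 1 % of each other base at the 48 positions downstream of the cleavage site. It was transcribed in vitro for 2 h at 37 °C, allowing co-transcriptional self-cleavage, then reverse-transcribed with a template-switching oligonucleotide, PCR-amplified and deep-sequenced. Cleavage status was scored from reads with or without upstream sequence. Relative activity is fraction cleaved normalised to wild type.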
Work on C9A G42C yielded a self-cleavage of 0.04.
With C9A G42U the self-cleavage was 0.03.
C9A G44A showed a self-cleavage of 0.47.
C9A G44C showed a self-cleavage of 0.5.
Work on C9A G44U yielded a self-cleavage of 0.63.
C9A G45A showed a self-cleavage of 0.04.
For C9A G45C, the self-cleavage was 0.01.
C9A G45U showed a self-cleavage of 0.03.
For C9A G47A, the self-cleavage was 0.05.
For C9A G47C, the self-cleavage was 0.03.
Work on C9A G47U yielded a self-cleavage of 0.03.
C9A G48A showed a self-cleavage of 0.02.
Variant C9A G48C has a self-cleavage of 0.02.
In the case of C9A G48U, the self-cleavage is reported as 0.02.
Variant C9A G49A has a self-cleavage of 0.04.
C9A G49C gave a self-cleavage of 0.02.
For C9A G49U, the self-cleavage was 0.03.
With C9A G50A the self-cleavage was 0.13.
With C9A G50C the self-cleavage was 0.38.
C9A G50U showed a self-cleavage of 0.5.
C9A G51A showed a self-cleavage of 0.13.
Variant C9A G51C has a self-cleavage of 0.02.
In the case of C9A G51U, the self-cleavage is reported as 0.05.
In the case of C9A G53A, the self-cleavage is reported as 0.29.
Work on C9A G53C yielded a self-cleavage of 0.03.
C9A G53U showed a self-cleavage of 0.09.
Work on C9A G54A yielded a self-cleavage of 0.43.
Variant C9A G54C has a self-cleavage of 0.34.
C9A G54U showed a self-cleavage of 0.36.
C9A U12A showed a self-cleavage of 0.16.
For C9A U12C, the self-cleavage was 0.1.
For C9A U12G, the self-cleavage was 0.08.
C9A U18A showed a self-cleavage of 0.47.
In the case of C9A U18C, the self-cleavage is reported as 0.19.
Variant C9A U18G has a self-cleavage of 0.31.
Variant C9A U24A has a self-cleavage of 0.04.
For C9A U24C, the self-cleavage was 0.07.
C9A U24G gave a self-cleavage of 0.07.
C9A U37A gave a self-cleavage of 0.28.
Variant C9A U37C has a self-cleavage of 0.53.
With C9A U37G the self-cleavage was 0.53.
C9A U43A gave a self-cleavage of 0.37.
C9A U43C gave a self-cleavage of 0.07.
C9A U43G gave a self-cleavage of 0.14.
Variant C9G has a self-cleavage of 0.93.
C9G G13A showed a self-cleavage of 0.06.
C9G G13C showed a self-cleavage of 0.03.
Variant C9G G13U has a self-cleavage of 0.03.
C9G G19A gave a self-cleavage of 0.2.
Variant C9G G19C has a self-cleavage of 0.06.
C9G G19U showed a self-cleavage of 0.11.
C9G G22A gave a self-cleavage of 0.15.
C9G G22C gave a self-cleavage of 0.05.
For C9G G22U, the self-cleavage was 0.14.
With C9G G23A the self-cleavage was 0.24.
C9G G23C gave a self-cleavage of 0.07.
For C9G G23U, the self-cleavage was 0.04.
Variant C9G G30A has a self-cleavage of 0.02.
Variant C9G G30C has a self-cleavage of 0.04.
Variant C9G G30U has a self-cleavage of 0.04.
In the case of C9G G34A, the self-cleavage is reported as 0.29.
Variant C9G G34C has a self-cleavage of 0.3.
In the case of C9G G34U, the self-cleavage is reported as 0.12.
In the case of C9G G35A, the self-cleavage is reported as 0.47.
Variant C9G G35C has a self-cleavage of 0.16.
Variant C9G G35U has a self-cleavage of 0.44.
For C9G G42A, the self-cleavage was 0.11.
C9G G42C showed a self-cleavage of 0.07.
For C9G G42U, the self-cleavage was 0.05.
C9G G44A showed a self-cleavage of 0.82.
With C9G G44C the self-cleavage was 1.04.
In the case of C9G G44U, the self-cleavage is reported as 0.95.
For C9G G45A, the self-cleavage was 0.11.
For C9G G45C, the self-cleavage was 0.04.
In the case of C9G G45U, the self-cleavage is reported as 0.07.
In the case of C9G G47A, the self-cleavage is reported as 0.09.
For C9G G47C, the self-cleavage was 0.06.
C9G G47U gave a self-cleavage of 0.07.
For C9G G48A, the self-cleavage was 0.07.
Variant C9G G48C has a self-cleavage of 0.08.
In the case of C9G G48U, the self-cleavage is reported as 0.06.
Work on C9G G49A yielded a self-cleavage of 0.09.
With C9G G49C the self-cleavage was 0.06.
In the case of C9G G49U, the self-cleavage is reported as 0.09.
C9G G50A gave a self-cleavage of 0.48.
Variant C9G G50C has a self-cleavage of 0.59.
C9G G50U showed a self-cleavage of 0.84.
Work on C9G G51A yielded a self-cleavage of 0.23.
Variant C9G G51C has a self-cleavage of 0.06.
For C9G G51U, the self-cleavage was 0.12.
For C9G G53A, the self-cleavage was 0.48.
Variant C9G G53C has a self-cleavage of 0.05.
In the case of C9G G53U, the self-cleavage is reported as 0.14.
C9G G54A showed a self-cleavage of 0.71.
For C9G G54C, the self-cleavage was 0.77.
For C9G G54U, the self-cleavage was 0.73.
Variant C9G U12A has a self-cleavage of 0.13.
C9G U12C gave a self-cleavage of 0.1.
Work on C9G U12G yielded a self-cleavage of 0.11.
Variant C9G U18A has a self-cleavage of 0.85.
C9G U18C gave a self-cleavage of 0.66.
For C9G U18G, the self-cleavage was 0.73.
In the case of C9G U24A, the self-cleavage is reported as 0.08.
Work on C9G U24C yielded a self-cleavage of 0.1.
For C9G U24G, the self-cleavage was 0.04.
With C9G U37A the self-cleavage was 0.76.
Work on C9G U37C yielded a self-cleavage of 0.94.
Variant C9G U37G has a self-cleavage of 0.92.
For C9G U43A, the self-cleavage was 0.87.
Work on C9G U43C yielded a self-cleavage of 0.16.
Variant C9G U43G has a self-cleavage of 0.21.
C9U showed a self-cleavage of 0.78.
For C9U G13A, the self-cleavage was 0.04.
Variant C9U G13C has a self-cleavage of 0.01.
C9U G13U gave a self-cleavage of 0.01.
Work on C9U G19A yielded a self-cleavage of 0.26.
Variant C9U G19C has a self-cleavage of 0.05.
Variant C9U G19U has a self-cleavage of 0.08.
Variant C9U G22A has a self-cleavage of 0.68.
With C9U G22C the self-cleavage was 0.03.
Work on C9U G22U yielded a self-cleavage of 0.26.
With C9U G23A the self-cleavage was 0.12.
Work on C9U G23C yielded a self-cleavage of 0.03.
With C9U G23U the self-cleavage was 0.03.
C9U G30A showed a self-cleavage of 0.02.
C9U G30C gave a self-cleavage of 0.03.
In the case of C9U G30U, the self-cleavage is reported as 0.02.
For C9U G34A, the self-cleavage was 0.41.
With C9U G34C the self-cleavage was 0.11.
C9U G34U showed a self-cleavage of 0.28.
Variant C9U G35A has a self-cleavage of 0.53.
Variant C9U G35C has a self-cleavage of 0.21.
With C9U G35U the self-cleavage was 0.59.
C9U G42A gave a self-cleavage of 0.09.
Variant C9U G42C has a self-cleavage of 0.04.
For C9U G42U, the self-cleavage was 0.04.
For C9U G44A, the self-cleavage was 0.76.
With C9U G44C the self-cleavage was 0.67.
In the case of C9U G44U, the self-cleavage is reported as 0.69.
For C9U G45A, the self-cleavage was 0.06.
In the case of C9U G45C, the self-cleavage is reported as 0.03.
C9U G45U gave a self-cleavage of 0.04.
Work on C9U G47A yielded a self-cleavage of 0.06.
Variant C9U G47C has a self-cleavage of 0.02.
C9U G47U showed a self-cleavage of 0.06.
C9U G48A gave a self-cleavage of 0.03.
With C9U G48C the self-cleavage was 0.04.
Variant C9U G48U has a self-cleavage of 0.03.
With C9U G49A the self-cleavage was 0.06.
Variant C9U G49C has a self-cleavage of 0.04.
C9U G49U gave a self-cleavage of 0.05.
With C9U G50A the self-cleavage was 0.28.
With C9U G50C the self-cleavage was 0.73.
C9U G50U showed a self-cleavage of 0.86.
For C9U G51A, the self-cleavage was 0.28.
In the case of C9U G51C, the self-cleavage is reported as 0.04.
With C9U G51U the self-cleavage was 0.11.
In the case of C9U G53A, the self-cleavage is reported as 0.63.
C9U G53C showed a self-cleavage of 0.05.
C9U G53U gave a self-cleavage of 0.17.
C9U G54A gave a self-cleavage of 0.69.
C9U G54C showed a self-cleavage of 0.71.
For C9U G54U, the self-cleavage was 0.72.
C9U U12A gave a self-cleavage of 0.24.
In the case of C9U U12C, the self-cleavage is reported as 0.05.
For C9U U12G, the self-cleavage was 0.06.
With C9U U18A the self-cleavage was 0.6.
